Data taken from ChEMBL document CHEMBL3108711, “Penicillipyrones A and B, meroterpenoids from a marine-derived Penicillium sp. fungus” (2014).
Calls of active or inactive are those of the source. The calls are words filed in the database; no cut-off is given here.

Tests used:
Hepa-1c1c7 [1] = test: Induction of quinone reductase in mouse Hepa-1c1c7 cells at 2 uM after 24 hrs by MTT assay relative to control; type: cell-based
Hepa-1c1c7 [2] = test: Induction of quinone reductase in mouse Hepa-1c1c7 cells at 40 uM after 24 hrs by MTT assay relative to control; type: cell-based
Outline: (§1)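 QR induction measured in murine Hepa 1c1c7 hepatoma cells. Test concentrations ranged 5−40 μM. Blank control was 0.1% DMSO, and β-NF at 2 μM served as the positive control. Induction is expressed as fold over the blank control.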

Candida albicans = test: Antimicrobial activity against Candida albicans ATCC 10231 after 48 to 72 hrs by two-fold broth dilution assay; type: functional
[3] = system: Trichophyton mentagrophytes; test: Antimicrobial activity against Trichophyton mentagrophytes IFO 40996 after 48 to 72 hrs by two-fold broth dilution assay; type: functional
Trichophyton rubrum = test: Antimicrobial activity against Trichophyton rubrum IFO 9185 after 48 to 72 hrs by two-fold broth dilution assay; type: functional
Aspergillus fumigatus = test: Antimicrobial activity against Aspergillus fumigatus HIC 6094 after 48 to 72 hrs by two-fold broth dilution assay; type: functional
Staphylococcus aureus = test: Antimicrobial activity against Staphylococcus aureus ATCC 6538p after 24 hrs by two-fold broth dilution assay; type: functional
Micrococcus luteus = test: Antimicrobial activity against Micrococcus luteus IFO 12708 after 24 hrs by two-fold broth dilution assay; type: functional; conditions: IFO 12708, 24 h
Bacillus spizizenii = test: Antimicrobial activity against Bacillus subtilis ATCC 6633 after 24 hrs by two-fold broth dilution assay; type: functional; conditions: ATCC 6633, 24 h
Salmonella typhimurium = test: Antimicrobial activity against Salmonella typhimurium ATCC 14028 after 24 hrs by two-fold broth dilution assay; type: functional, Salmonella enterica subsp. enterica serovar Typhimurium; conditions: Salmonella enterica, ATCC 14028, 24 h
Proteus vulgaris = test: Antimicrobial activity against Proteus vulgaris ATCC 3851 after 24 hrs by two-fold broth dilution assay; type: functional; conditions: ATCC 3851, 24 h
Escherichia coli = test: Antimicrobial activity against Escherichia coli ATCC 35270 after 24 hrs by two-fold broth dilution assay; type: functional; conditions: ATCC 35270, 24 h
K562 = test: Cytotoxicity against human K562 cells after 48 hrs by MTT assay; type: functional; conditions: K562, 48 h, read-out: LC50 (the source's name)
Outline: (§2)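 Values reported as LC50 (μM), with doxorubicin as the positive control; the rest of the method follows the cited literature protocol.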

A549 = test: Cytotoxicity against human A549 cells after 48 hrs by MTT assay; type: functional; conditions: A549, 48 h; outline: as §2
Hepa-1c1c7 [4] = test: Induction of quinone reductase in mouse Hepa-1c1c7 cells after 24 hrs by MTT assay; type: cell-based; outline: as §1
[5] = read-out: LC50 (the source's name)

| SMILES | Activity (Hepa-1c1c7 [1]) | Activity (Hepa-1c1c7 [2]) | MIC (Candida albicans) [µg/mL] | MIC [3] [µg/mL] | MIC (Trichophyton rubrum) [µg/mL] | MIC (Aspergillus fumigatus) [µg/mL] | MIC (Staphylococcus aureus) [µg/mL] | MIC (Micrococcus luteus) [µg/mL] | MIC (Bacillus spizizenii) [µg/mL] | MIC (Salmonella typhimurium) [µg/mL] | MIC (Proteus vulgaris) [µg/mL] | MIC (Escherichia coli) [µg/mL] | CC50 (K562) [µM] | CC50 (A549; [5]) [µM] | Ratio (Hepa-1c1c7 [2]) | Activity (Hepa-1c1c7 [4]) | CC50 (A549; read-out: LD50 (the source's name)) [µM] |
| --- | --- | --- | --- | --- | --- | --- | --- | --- | --- | --- | --- | --- | --- | --- | --- | --- | --- |
| O=c1cc(-c2ccccc2)oc2ccc3ccccc3c12 | Active | – | – | – | – | – | – | – | – | – | – | – | – | – | – | – | – |
| Cc1cc(=O)c2c(o1)O[C@@]1(C)[C@@H](CC[C@H]3C(C)(C)[C@@H](O)CC[C@@]31C)C2 | – | inactive | > 100 | > 100 | > 100 | > 100 | > 100 | > 100 | > 100 | > 100 | > 100 | > 100 | 28 | 15 | – | – | – |
| Cc1cc(=O)c2c(o1)O[C@@]1(C)[C@@H](CC[C@H]3C(C)(C)C(=O)CC[C@@]31C)C2 | – | – | > 100 | > 100 | > 100 | > 100 | > 100 | > 100 | > 100 | > 100 | > 100 | > 100 | 50 | 17 | 1.9 | Dose-dependent effect | – |
| COc1cccc2c1C(=O)c1c(O)c3c(c(O)c1C2=O)C[C@@](O)(C(=O)CO)C[C@@H]3O[C@H]1C[C@H](N)[C@H](O)[C@H](C)O1 [DOXORUBICIN] | – | – | – | – | – | – | – | – | – | – | – | – | 0.99 | – | – | – | 1.2 |
